Data: ChEMBL document CHEMBL5058577, “EUbOPEN Chemogenomics Library 2 (Multiplex)” (2022)

Test system: U2OS
Experiment: Multiplex assay against U2OS
Type: toxicity, cell-based
Settings: human
How it was run: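 With compound added, live cells were imaged on a CQ1 microscope at 37°C and 5% CO2; staining with Hoechst33342, BioTracker Green Microtubule Cytoskeleton Dye, MitoTracker Red and Annexin V Alexa Fluor 680 had been done at seeding. The CellPathfinder machine-learning gating scheme split cells into Hoechst high-intensity objects or normal cells, normal cells into healthy, pyknosed or fragmented nuclei, and pyknosed cells into mitotic or apoptotic. The tubulin, mitochondrial-mass and membrane-permeability phenotypes are per cents of healthy-nucleus cells.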

[1] = 12 h, 1 µM, compound concentration 1 uM, replicate 1
[2] = 12 h, 1 µM, compound concentration 1 uM, replicate 2
[3] = 12 h, 10 µM, compound concentration 10 uM, replicate 1
[4] = 12 h, 10 µM, compound concentration 10 uM, replicate 2
[5] = 24 h, 1 µM, compound concentration 1 uM, replicate 1
[6] = 24 h, 1 µM, compound concentration 1 uM, replicate 2
[7] = 24 h, 10 µM, compound concentration 10 uM, replicate 1
[8] = 24 h, 10 µM, compound concentration 10 uM, replicate 2
[9] = 48 h, 1 µM, compound concentration 1 uM, replicate 1
[10] = 48 h, 1 µM, compound concentration 1 uM, replicate 2
[11] = 48 h, 10 µM, compound concentration 10 uM, replicate 1
[12] = 48 h, 10 µM, compound concentration 10 uM, replicate 2

Structure (SMILES): Cc1sc2c(c1C)C(c1ccc(Cl)cc1)=N[C@@H](CC(=O)NCCCCCCCCNC(=O)COc1cccc3c1C(=O)N(C1CCC(=O)NC1=O)C3=O)c1nnc(C)n1-2 (stereo partly specified)
- Population Apoptotic (%) [1]: 93%
- Population Fragmented Nuclei (%) [1]: 43%
- Population Healthy Nuclei (%) [1]: 49%
- Population Hoechst High Intensity Objects (%) [1]: 11%
- Population Membrane Permeable-Phenotype (%) [1]: 9%
- Population Mitochondria Different-Phenotype (%) [1]: 4%
- Population Mitotic Cells (%) [1]: 6%
- Population Normal (%) [1]: 88%
- Population Pyknosed Nuclei (%) [1]: 6%
- Population Tubulin-Different-Phenotype (%) [1]: 5%
- Total Cell Count [1]: 269
- Population Apoptotic (%) [2]: 87%
- Population Fragmented Nuclei (%) [2]: 13%
- Population Healthy Nuclei (%) [2]: 80%
- Population Hoechst High Intensity Objects (%) [2]: 0%
- Population Membrane Permeable-Phenotype (%) [2]: 5%
- Population Mitochondria Different-Phenotype (%) [2]: 1%
- Population Mitotic Cells (%) [2]: 12%
- Population Normal (%) [2]: 99%
- Population Pyknosed Nuclei (%) [2]: 5%
- Population Tubulin-Different-Phenotype (%) [2]: 3%
- Total Cell Count [2]: 136
- Population Apoptotic (%) [3]: 86%
- Population Fragmented Nuclei (%) [3]: 31%
- Population Healthy Nuclei (%) [3]: 55%
- Population Hoechst High Intensity Objects (%) [3]: 5%
- Population Membrane Permeable-Phenotype (%) [3]: 2%
- Population Mitochondria Different-Phenotype (%) [3]: 4%
- Population Mitotic Cells (%) [3]: 13%
- Population Normal (%) [3]: 94%
- Population Pyknosed Nuclei (%) [3]: 13%
- Population Tubulin-Different-Phenotype (%) [3]: 0%
- Total Cell Count [3]: 233
- Population Apoptotic (%) [4]: 100%
- Population Fragmented Nuclei (%) [4]: 19%
- Population Healthy Nuclei (%) [4]: 75%
- Population Hoechst High Intensity Objects (%) [4]: 0%
- Population Membrane Permeable-Phenotype (%) [4]: 17%
- Population Mitochondria Different-Phenotype (%) [4]: 12%
- Population Mitotic Cells (%) [4]: 0%
- Population Normal (%) [4]: 99%
- Population Pyknosed Nuclei (%) [4]: 4%
- Population Tubulin-Different-Phenotype (%) [4]: 12%
- Total Cell Count [4]: 117
- Population Apoptotic (%) [5]: 100%
- Population Fragmented Nuclei (%) [5]: 42%
- Population Healthy Nuclei (%) [5]: 51%
- Population Hoechst High Intensity Objects (%) [5]: 11%
- Population Membrane Permeable-Phenotype (%) [5]: 8%
- Population Mitochondria Different-Phenotype (%) [5]: 3%
- Population Mitotic Cells (%) [5]: 0%
- Population Normal (%) [5]: 88%
- Population Pyknosed Nuclei (%) [5]: 6%
- Population Tubulin-Different-Phenotype (%) [5]: 5%
- Total Cell Count [5]: 297
- Population Apoptotic (%) [6]: 92%
- Population Fragmented Nuclei (%) [6]: 12%
- Population Healthy Nuclei (%) [6]: 80%
- Population Hoechst High Intensity Objects (%) [6]: 2%
- Population Membrane Permeable-Phenotype (%) [6]: 5%
- Population Mitochondria Different-Phenotype (%) [6]: 2%
- Population Mitotic Cells (%) [6]: 7%
- Population Normal (%) [6]: 97%
- Population Pyknosed Nuclei (%) [6]: 7%
- Population Tubulin-Different-Phenotype (%) [6]: 4%
- Total Cell Count [6]: 174
- Population Apoptotic (%) [7]: 100%
- Population Fragmented Nuclei (%) [7]: 34%
- Population Healthy Nuclei (%) [7]: 53%
- Population Hoechst High Intensity Objects (%) [7]: 8%
- Population Membrane Permeable-Phenotype (%) [7]: 4%
- Population Mitochondria Different-Phenotype (%) [7]: 5%
- Population Mitotic Cells (%) [7]: 0%
- Population Normal (%) [7]: 91%
- Population Pyknosed Nuclei (%) [7]: 12%
- Population Tubulin-Different-Phenotype (%) [7]: 2%
- Total Cell Count [7]: 245
- Population Fragmented Nuclei (%) [8]: 27%
- Population Healthy Nuclei (%) [8]: 65%
- Population Hoechst High Intensity Objects (%) [8]: 0%
- Population Membrane Permeable-Phenotype (%) [8]: 21%
- Population Mitochondria Different-Phenotype (%) [8]: 9%
- Population Normal (%) [8]: 99%
- Population Pyknosed Nuclei (%) [8]: 7%
- Population Tubulin-Different-Phenotype (%) [8]: 14%
- Total Cell Count [8]: 130
- Population Apoptotic (%) [9]: 91%
- Population Fragmented Nuclei (%) [9]: 35%
- Population Healthy Nuclei (%) [9]: 53%
- Population Hoechst High Intensity Objects (%) [9]: 10%
- Population Membrane Permeable-Phenotype (%) [9]: 6%
- Population Mitochondria Different-Phenotype (%) [9]: 1%
- Population Mitotic Cells (%) [9]: 8%
- Population Normal (%) [9]: 89%
- Population Pyknosed Nuclei (%) [9]: 10%
- Population Tubulin-Different-Phenotype (%) [9]: 2%
- Total Cell Count [9]: 353
- Population Apoptotic (%) [10]: 90%
- Population Fragmented Nuclei (%) [10]: 12%
- Population Healthy Nuclei (%) [10]: 79%
- Population Hoechst High Intensity Objects (%) [10]: 1%
- Population Membrane Permeable-Phenotype (%) [10]: 4%
- Population Mitotic Cells (%) [10]: 9%
- Population Normal (%) [10]: 98%
- Population Pyknosed Nuclei (%) [10]: 7%
- Population Tubulin-Different-Phenotype (%) [10]: 1%
- Total Cell Count [10]: 270
- Population Apoptotic (%) [11]: 100%
- Population Fragmented Nuclei (%) [11]: 36%
- Population Healthy Nuclei (%) [11]: 51%
- Population Hoechst High Intensity Objects (%) [11]: 7%
- Population Membrane Permeable-Phenotype (%) [11]: 9%
- Population Mitochondria Different-Phenotype (%) [11]: 4%
- Population Mitotic Cells (%) [11]: 0%
- Population Normal (%) [11]: 92%
- Population Pyknosed Nuclei (%) [11]: 12%
- Population Tubulin-Different-Phenotype (%) [11]: 4%
- Total Cell Count [11]: 289
- Population Fragmented Nuclei (%) [12]: 25%
- Population Healthy Nuclei (%) [12]: 70%
- Population Hoechst High Intensity Objects (%) [12]: 2%
- Population Membrane Permeable-Phenotype (%) [12]: 10%
- Population Normal (%) [12]: 97%
- Population Pyknosed Nuclei (%) [12]: 4%
- Population Tubulin-Different-Phenotype (%) [12]: 7%
- Total Cell Count [12]: 179
